Laboratory results reported in ChEMBL document CHEMBL1123237 (J Med Chem, 1986).

Legend:
Type in all cases: functional, Artery
[1] = system: Rattus norvegicus; assay: Baseline mean aortic blood pressure in conscious renal (1clip/2kidney) hypertensive rats at dose 3 mg/kg administered orally.
Procedure, shortened: (§1)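 Oral dosing in rats cannulated for aortic blood pressure monitoring. Only rats with mean aortic pressure >160 mmHg were used; they weighed 280-320 g at cannulation. Rats had free access to standard chow and tap water on a 12-h dark/12-h light cycle. The value is the pre-dose mean aortic pressure, given as mean ± 1 SEM; 3-6 rats per dose.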

[2] = system: Rattus norvegicus; assay: Maximum change aortic blood pressure in conscious renal (1clip/2kidney) hypertensive rats at dose 1 mg/kg administered orally at 4 hr.; conditions: route oral
[3] = system: Rattus norvegicus; assay: Maximum change aortic blood pressure in conscious renal (1clip/2kidney) hypertensive rats at dose 10 mg/kg administered orally at 5 hr; conditions: route oral
[4] = system: Rattus norvegicus; assay: Maximum change aortic blood pressure in conscious renal (1clip/2kidney) hypertensive rats at dose 3 mg/kg administered orally at 5 hr.; conditions: route oral
[5] = system: Rattus norvegicus; assay: Baseline mean aortic blood pressure in conscious renal (1clip/2kidney) hypertensive rats at dose 1 mg/kg administered orally.; procedure, shortened: as §1
[6] = system: Rattus norvegicus; assay: Maximum change aortic blood pressure in conscious renal (1clip/2kidney) hypertensive rats at dose 0.3 mg/kg administered orally at 10 hr.; conditions: route oral
[7] = system: Rattus norvegicus; assay: Baseline mean aortic blood pressure in conscious renal (1clip/2kidney) hypertensive rats at dose 0.3 mg/kg administered orally.; procedure, shortened: as §1
[8] = system: Rattus norvegicus; assay: Baseline mean aortic blood pressure in conscious renal (1clip/2kidney) hypertensive rats at dose 10 mg/kg administered orally.; procedure, shortened: as §1
[9] = system: Rattus norvegicus; assay: Maximum change aortic blood pressure in conscious renal (1clip/2kidney) hypertensive rats at dose 30 mg/kg administered orally at 9 hr.; conditions: route oral
[10] = system: Rattus norvegicus; assay: Baseline mean aortic blood pressure in conscious renal (1clip/2kidney) hypertensive rats at dose 30 mg/kg administered orally.; procedure, shortened: as §1
[11] = system: Rattus norvegicus; assay: Maximum change aortic blood pressure in conscious renal (1clip/2kidney) hypertensive rats at dose 1 mg/kg administered orally at 7 hr.; conditions: route oral
[12] = system: Rattus norvegicus; assay: Maximum change aortic blood pressure in conscious renal (1clip/2kidney) hypertensive rats at dose 3 mg/kg administered orally at 2 hr.; conditions: route oral
[13] = system: Rattus norvegicus; assay: Maximum change aortic blood pressure in conscious renal (1clip/2kidney) hypertensive rats at dose 10 mg/kg administered orally at 5 hr.; conditions: route oral
[14] = system: Rattus norvegicus; assay: Maximum change aortic blood pressure in conscious renal (1clip/2kidney) hypertensive rats at dose 30 mg/kg administered orally at 10 hr; conditions: route oral
[15] = system: Rattus norvegicus; assay: Maximum change aortic blood pressure in conscious renal (1clip/2kidney) hypertensive rats at dose 30 mg/kg administered orally at 8 hr.; conditions: route oral
[16] = system: Rattus norvegicus; assay: Maximum change aortic blood pressure in conscious renal (1clip/2kidney) hypertensive rats at dose 10 mg/kg administered orally at 10 hr.; conditions: route oral
[17] = system: Rattus norvegicus; assay: Maximum change aortic blood pressure in conscious renal (1clip/2kidney) hypertensive rats at dose 1 mg/kg administered orally at 1 hr; conditions: route oral
[18] = system: Rattus norvegicus; assay: Maximum change aortic blood pressure in conscious renal (1clip/2kidney) hypertensive rats at dose 1 mg/kg administered orally at 10 hr; conditions: route oral
[19] = system: Rattus norvegicus; assay: Baseline mean aortic blood pressure in conscious renal (1clip/2kidney) hypertensive rats at dose 1 mg/kg administered orally; conditions: route oral; procedure, shortened: as §1
[20] = system: Rattus norvegicus; assay: Baseline mean aortic blood pressure in conscious renal (1clip/2kidney) hypertensive rats at dose 30 mg/kg administered orally; conditions: route oral; procedure, shortened: as §1
[21] = system: Rattus norvegicus; assay: Maximum change aortic blood pressure in conscious renal (1clip/2kidney) hypertensive rats at dose 0.3 mg/kg administered orally at 5 hr.; conditions: route oral
[22] = system: Rattus norvegicus; assay: Maximum change aortic blood pressure in conscious renal (1clip/2kidney) hypertensive rats at dose 1 mg/kg administered orally at 8 hr.; conditions: route oral
[23] = system: Rattus norvegicus; assay: Maximum change aortic blood pressure in conscious renal (1clip/2kidney) hypertensive rats at dose 10 mg/kg administered orally at 4 hr.; conditions: route oral
[24] = system: Rattus norvegicus; assay: Maximum change aortic blood pressure in conscious renal (1clip/2kidney) hypertensive rats at dose 3 mg/kg administered orally at 8 hr.; conditions: route oral
[25] = system: Rattus norvegicus; assay: Maximum change aortic blood pressure in conscious renal (1clip/2kidney) hypertensive rats at dose 10 mg/kg administered orally at 6 hr.; conditions: route oral
[26] = system: Rattus norvegicus; assay: Maximum change aortic blood pressure in conscious renal (1clip/2kidney) hypertensive rats at dose 30 mg/kg administered orally; conditions: route oral
[27] = system: Rattus norvegicus; assay: Maximum change aortic blood pressure in conscious renal (1clip/2kidney) hypertensive rats at dose 0.3 mg/kg administered orally at 2 hr.; conditions: route oral
[28] = system: Rattus norvegicus; assay: Maximum change aortic blood pressure in conscious renal (1clip/2kidney) hypertensive rats at dose 30 mg/kg administered orally at 6 hr; conditions: route oral
[29] = system: Rattus norvegicus; assay: Maximum change aortic blood pressure in conscious renal (1clip/2kidney) hypertensive rats at dose 1 mg/kg administered orally at 9 hr.; conditions: route oral
[30] = system: Rattus norvegicus; assay: Maximum change aortic blood pressure in conscious renal (1clip/2kidney) hypertensive rats at dose 30 mg/kg administered orally at 6 hr.; conditions: route oral
[31] = system: Rattus norvegicus; assay: Maximum change aortic blood pressure in conscious renal (1clip/2kidney) hypertensive rats at dose 1 mg/kg administered orally at 6 hr.; conditions: route oral
[32] = system: Rattus norvegicus; assay: Maximum change aortic blood pressure in conscious renal (1clip/2kidney) hypertensive rats at dose 3 mg/kg administered orally at 6 hr.; conditions: route oral

CCOC(=O)[C@H](CCc1ccccc1)N[C@@H](C)C(=O)N1Cc2ccccc2C[C@H]1C(=O)O
MABP [1]: 188 mmHg
MABP [2]: -54 mmHg
MABP [3]: -87 mmHg
MABP [4]: -62 mmHg
MABP [5]: 196 mmHg
MABP [6]: -50 mmHg
MABP [7]: 157 mmHg
MABP [8]: 181 mmHg

C[C@H](N[C@@H](CCc1ccccc1)C(=O)O)C(=O)N1Cc2ccccc2C[C@H]1C(=O)O
MABP [1]: 199 mmHg
MABP [9]: -89 mmHg
MABP [10]: 192 mmHg
MABP [11]: -44 mmHg
MABP [5]: 199 mmHg
MABP [12]: -45 mmHg
MABP [8]: 199 mmHg
MABP [13]: -76 mmHg

CCOC(=O)[C@@H](CCc1ccccc1)N[C@@H](C)C(=O)N1Cc2ccccc2C[C@H]1C(=O)O
MABP [10]: 172 mmHg
MABP [14]: -11 mmHg

CCOC(=O)[C@@H](CCc1ccccc1)N[C@@H](C)C(=O)N1Cc2cc(OC)c(OC)cc2C[C@H]1C(=O)O
MABP [10]: 177 mmHg
MABP [15]: -15 mmHg

CCOC(=O)[C@H](CCc1ccccc1)N[C@@H](C)C(=O)N1Cc2ccccc2C[C@@H]1C(=O)O
MABP [9]: -20 mmHg
MABP [10]: 187 mmHg

CCOC(=O)[C@H](CCc1ccccc1)N[C@@H](C)C(=O)N1Cc2ccccc2[C@H]1C(=O)O
MABP [16]: -80 mmHg
MABP [8]: 200 mmHg

CC(CS)C(=O)N1Cc2ccccc2CC1C(=O)O (stereo unspecified)
MABP [5]: 185 mmHg
MABP [17]: -45 mmHg

CCOC(=O)[C@H](CCc1ccccc1)N[C@@H](C)C(=O)N1Cc2cc(OC)c(OC)cc2C[C@@H]1C(=O)O
MABP [10]: 178 mmHg
MABP [15]: -16 mmHg

CCOC(=O)C(CCc1ccccc1)NC(C)C(=O)N1Cc2ccccc2CC1C(=O)OCC (stereo unspecified)
MABP [18]: -69 mmHg
MABP [19]: 208 mmHg

O=C(O)C1c2ccccc2CN1C(=O)CCS (stereo unspecified)
MABP [20]: 174 mmHg
MABP [14]: -15 mmHg

CCOC(=O)[C@H](CCc1ccccc1)N[C@@H](C)C(=O)N1CCC[C@H]1C(=O)O
MABP [21]: -79 mmHg
MABP [1]: 200 mmHg
MABP [22]: -43 mmHg
MABP [4]: -112 mmHg
MABP [5]: 175 mmHg
MABP [7]: 201 mmHg
MABP [23]: -112 mmHg
MABP [8]: 199 mmHg

COc1cc2c(cc1OC)CN(C(=O)C(C)NC(CCc1ccccc1)C(=O)O)C(C(=O)O)C2 (stereo unspecified)
MABP [1]: 199 mmHg
MABP [22]: -20 mmHg
MABP [10]: 181 mmHg
MABP [5]: 199 mmHg
MABP [24]: -52 mmHg
MABP [15]: -107 mmHg
MABP [8]: 199 mmHg
MABP [25]: -52 mmHg

CC(NC(CCc1ccccc1)C(=O)O)C(=O)N1Cc2ccccc2C1C(=O)O (stereo unspecified)
MABP [1]: 195 mmHg
MABP [24]: -74 mmHg

CC(CS)C(=O)N1Cc2ccccc2C1C(=O)O (racemic)
MABP [20]: 165 mmHg
MABP [26]: 0 mmHg

C[C@H](CS)C(=O)N1CCC[C@H]1C(=O)O [CAPTOPRIL]
MABP [27]: -25 mmHg

CCOC(=O)C(CCc1ccccc1)N1C(=O)C2Cc3ccccc3CN2C(=O)C1C (stereo unspecified) [DIKETOPIPERAZINE DERIVATIVE OF QUINAPRIL]
MABP [20]: 186 mmHg
MABP [28]: -28 mmHg

C[C@H](N[C@@H](CCc1ccccc1)C(=O)O)C(=O)N1CCC[C@H]1C(=O)O [ENALAPRILAT ANHYDROUS]
MABP [1]: 188 mmHg
MABP [29]: -51 mmHg
MABP [10]: 176 mmHg
MABP [5]: 188 mmHg
MABP [30]: -70 mmHg
MABP [12]: -54 mmHg
MABP [8]: 188 mmHg
MABP [25]: -57 mmHg

CCOC(=O)[C@H](CCc1ccccc1)N[C@@H](C)C(=O)N1Cc2cc(OC)c(OC)cc2C[C@H]1C(=O)O [MOEXIPRIL]
MABP [21]: -41 mmHg
MABP [1]: 179 mmHg
MABP [31]: -43 mmHg
MABP [5]: 182 mmHg
MABP [7]: 201 mmHg
MABP [32]: -39 mmHg
MABP [8]: 205 mmHg
MABP [25]: -113 mmHg
